This passage reports self-cleavage results from the RNAGym collection of RNA variant scans (doi:10.1002/anie.201605470).

First the molecules themselves.
B1: Osa-1-4 twister ribozyme (parent)
chain: CCGCCUAACACUGCCAAUGCCGGUCCCAAGCCCGGAUAAAAGUGGAGGGGGCGG

Variants of B1 are the subject of this series. The series is described as follows: self-cleavage, relative activity (ratio to wild type); higher = more cleavage; co-transcriptional. A digest of the protocol: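 The 48 positions downstream of the cleavage site in a DNA template for a 54-nucleotide Oryza sativa twister ribozyme carried 97 % wild-type base and 1 % of each other base. After in vitro transcription (2 h, 37 °C) with co-transcriptional self-cleavage, the RNA was reverse-transcribed with a template-switching oligonucleotide, PCR-amplified and deep-sequenced. Relative activity is the fraction cleaved, judged by reads with or without upstream sequence and normalised to wild type.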
Turning to C52U C9A, the self-cleavage amounted to 0.62.

Consider C52U C9G, for which the self-cleavage came to 0.95.

With C52U C9U, the self-cleavage was 0.87.

For the variant C52G G53A, the self-cleavage came to 0.57.

As to C52G G53U, the self-cleavage came out at 0.44.

With C52G G53C, the self-cleavage is 0.24.

In the case of C52A G42U, the self-cleavage was 0.11.

For the variant C52A G42A, the self-cleavage was determined as 0.68.

As to C52A G42C, the self-cleavage was found to be 0.16.

Consider C52U G30A, for which the self-cleavage was 0.04.

For C52U G30C, the self-cleavage is 0.04.

For C52A G51U, the self-cleavage turned out to be 0.48.

Turning to C52A G51C, the self-cleavage turned out to be 0.43.

On to C52A G51A, for which the self-cleavage turned out to be 0.9.

Turning to C52A U18A, the self-cleavage came out at 0.93.

Consider C52A U18G, for which the self-cleavage was 0.82.

For the variant C52A U18C, the self-cleavage stood at 0.93.

For C52A G22U, the self-cleavage stood at 0.17.

For C52A G22A, the self-cleavage stood at 0.71.

In the case of C52A G22C, the self-cleavage is 0.07.

As for G50U U37A, the self-cleavage turned out to be 0.85.

Regarding G50U U37G, the self-cleavage came to 1.04.

For the variant G50U U37C, the self-cleavage was 1.06.

For the variant C52G G22U, the self-cleavage is 0.35.

Turning to C52G G22C, the self-cleavage turned out to be 0.09.

Turning to C52G G22A, the self-cleavage stood at 0.75.

Consider G50U U18C, for which the self-cleavage worked out at 0.97.

On to G50U U18A, for which the self-cleavage was 0.89.

For G50U U18G, the self-cleavage worked out at 0.8.

On to C52A U43C, for which the self-cleavage amounted to 0.5.

C52A U43A: the self-cleavage stood at 0.85.

With C52A U43G, the self-cleavage turned out to be 0.37.

In the case of C52G U18C, the self-cleavage was 0.93.

Consider C52G U18G, for which the self-cleavage is 0.86.

With C52G U18A, the self-cleavage was 0.91.

For C52G G45C, the self-cleavage was 0.1.

C52G G45A: the self-cleavage amounted to 0.27.

Consider C52G G45U, for which the self-cleavage came to 0.14.

For C52G G54U, the self-cleavage was 0.97.

As to C52G G54A, the self-cleavage was 0.81.

As to C52G G54C, the self-cleavage was determined as 0.91.

As to G51A U37A, the self-cleavage was determined as 0.39.

As to G51A U37G, the self-cleavage came out at 0.78.

As to G51A U37C, the self-cleavage turned out to be 0.82.

As for G49U G51U, the self-cleavage amounted to 0.12.

Consider G49U G51A, for which the self-cleavage worked out at 0.32.

Turning to G49U G51C, the self-cleavage amounted to 0.06.

For G49U G53U, the self-cleavage turned out to be 0.07.

With G49U G53C, the self-cleavage stood at 0.04.

For the variant G49U G53A, the self-cleavage was found to be 0.07.

For the variant C52G G51C, the self-cleavage worked out at 0.41.

On to C52G G51A, for which the self-cleavage worked out at 0.84.

With C52G G51U, the self-cleavage was found to be 0.48.

Turning to G51A U24G, the self-cleavage came to 0.02.

Consider G51A U24A, for which the self-cleavage came to 0.08.

As to G51A U24C, the self-cleavage worked out at 0.08.

Regarding C52A G47A, the self-cleavage came to 0.22.

As for C52A G47U, the self-cleavage was 0.21.

In the case of C52A G47C, the self-cleavage turned out to be 0.1.

In the case of G50U U43A, the self-cleavage was determined as 0.92.

For the variant G50U U43G, the self-cleavage amounted to 0.71.

In the case of G50U U43C, the self-cleavage came out at 0.68.

On to C52G G44C, for which the self-cleavage was found to be 0.9.

For the variant C52G G44U, the self-cleavage came to 0.9.

For C52G G44A, the self-cleavage was determined as 0.98.

Turning to C52A U12G, the self-cleavage worked out at 0.18.

With C52A U12C, the self-cleavage is 0.48.

For C52A U12A, the self-cleavage amounted to 0.71.

With C52A G54C, the self-cleavage is 0.87.

Regarding C52A G54U, the self-cleavage stood at 0.89.

For the variant C52A G54A, the self-cleavage came to 0.69.

As for C52G G47A, the self-cleavage was 0.28.

Turning to C52G G47U, the self-cleavage is 0.29.

For C52G G47C, the self-cleavage came to 0.11.

As to C52A G13U, the self-cleavage came out at 0.03.

Take C52A G13A: the self-cleavage worked out at 0.08.

Take C52A G13C: the self-cleavage was found to be 0.04.

As for G49U U37C, the self-cleavage is 0.18.

Regarding G49U U37A, the self-cleavage was 0.12.

Take G49U U37G: the self-cleavage worked out at 0.3.

For G50A G51U, the self-cleavage is 0.16.

As for G50A G51C, the self-cleavage turned out to be 0.12.

Turning to G50A G51A, the self-cleavage turned out to be 0.5.

Regarding G50C G53U, the self-cleavage was 0.11.

G50C G53C: the self-cleavage worked out at 0.06.

On to G50C G53A, for which the self-cleavage came out at 0.11.

Turning to G50U U12C, the self-cleavage was 0.62.

For the variant G50U U12A, the self-cleavage was found to be 0.82.

Regarding G50U U12G, the self-cleavage was 0.47.

In the case of G51C U18C, the self-cleavage was determined as 0.13.

On to G51C U18G, for which the self-cleavage amounted to 0.13.

As to G51C U18A, the self-cleavage stood at 0.12.

Consider G50C U12A, for which the self-cleavage came to 0.35.

Take G50C U12G: the self-cleavage was 0.17.

Turning to G50C U12C, the self-cleavage was determined as 0.34.

Turning to G50U G51U, the self-cleavage worked out at 0.57.

On to G50U G51A, for which the self-cleavage worked out at 0.66.

In the case of G50U G51C, the self-cleavage worked out at 0.11.

As for G50C U43A, the self-cleavage came out at 0.75.

On to G50C U43G, for which the self-cleavage turned out to be 0.36.

In the case of G50C U43C, the self-cleavage was found to be 0.45.

For G49C U24G, the self-cleavage came to 0.01.

Consider G51C G54U, for which the self-cleavage is 0.12.

For G51C G54A, the self-cleavage came to 0.09.

In the case of G51C G54C, the self-cleavage turned out to be 0.34.

In the case of G51U U37C, the self-cleavage amounted to 0.51.

With G51U U37G, the self-cleavage turned out to be 0.4.

In the case of G51U U37A, the self-cleavage was 0.15.

On to G50C G54C, for which the self-cleavage is 0.1.

For the variant G50C G54U, the self-cleavage was found to be 0.32.

In the case of G50C G54A, the self-cleavage turned out to be 0.15.

As to G50C U18A, the self-cleavage is 0.95.

For the variant G50C U18G, the self-cleavage is 0.75.

For G50C U18C, the self-cleavage came to 0.95.

For the variant G50C U24G, the self-cleavage was 0.02.

As to G50C U24A, the self-cleavage amounted to 0.08.

As to G50C U24C, the self-cleavage worked out at 0.11.

In the case of G51U U18A, the self-cleavage is 0.31.

With G51U U18C, the self-cleavage came out at 0.29.

Regarding G51U U18G, the self-cleavage came to 0.35.

As to C52A G19A, the self-cleavage was 0.42.

Consider C52A G19U, for which the self-cleavage stood at 0.2.

Take C52A G19C: the self-cleavage was 0.08.

With C52A G30A, the self-cleavage was 0.04.

As for C52A G30U, the self-cleavage is 0.04.

As for C52A G30C, the self-cleavage is 0.06.

For C52G U43A, the self-cleavage was 0.9.

As for C52G U43C, the self-cleavage amounted to 0.55.

C52G U43G: the self-cleavage came to 0.65.

As for G50U G54C, the self-cleavage was 0.15.

Take G50U G54A: the self-cleavage came out at 0.79.

In the case of G50U G54U, the self-cleavage is 0.52.

Turning to G50C G51A, the self-cleavage was found to be 0.71.

Take G50C G51C: the self-cleavage was 0.08.

Take G50C G51U: the self-cleavage stood at 0.32.

As for C52U, the self-cleavage is 1.03.

For C52A, the self-cleavage amounted to 1.02.

On to C52G, for which the self-cleavage is 1.01.

For the variant C52A C9G, the self-cleavage was 0.8.

Regarding C52A C9A, the self-cleavage was 0.55.

Consider C52A C9U, for which the self-cleavage is 0.82.

As for C52A U37A, the self-cleavage worked out at 0.9.

Take C52A U37C: the self-cleavage is 1.02.

C52A U37G: the self-cleavage was determined as 1.06.

Regarding G49U U18G, the self-cleavage was found to be 0.29.

As for G49U U18A, the self-cleavage is 0.15.

For G49U U18C, the self-cleavage came out at 0.16.

Consider C52A G45U, for which the self-cleavage turned out to be 0.1.

Take C52A G45C: the self-cleavage worked out at 0.07.

Regarding C52A G45A, the self-cleavage was found to be 0.26.

Turning to C52G G48A, the self-cleavage is 0.13.

Consider C52G G48C, for which the self-cleavage turned out to be 0.1.

Take C52G G48U: the self-cleavage stood at 0.09.

Regarding C52A G34A, the self-cleavage was 0.65.

As for C52A G34C, the self-cleavage was 0.21.

On to C52A G34U, for which the self-cleavage worked out at 0.39.

In the case of C52G C9A, the self-cleavage was determined as 0.57.

With C52G C9U, the self-cleavage came out at 0.85.

Regarding C52G C9G, the self-cleavage turned out to be 0.86.

Take C52G G34C: the self-cleavage came out at 0.17.

Take C52G G34U: the self-cleavage stood at 0.42.

For the variant C52G G34A, the self-cleavage worked out at 0.77.

Consider G51A U12A, for which the self-cleavage was determined as 0.22.

For the variant G51A U12G, the self-cleavage was found to be 0.07.

Regarding G51A U12C, the self-cleavage was 0.22.

Consider G50A U18C, for which the self-cleavage was 0.45.

As to G50A U18A, the self-cleavage is 0.61.
